Assays:
Type in all cases: in vivo, mouse
[1] = test system: SN DA neurons (TH+); assay: In situ detection of ROS with dihydroethidium; settings: following MPTP exposure, with or without Dln101 pre-treatment; n = 4–6 per group
Summary of the method: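 Dihydroethidium, 200 μl of a 1 mg/ml stock in 1% DMSO, was injected into the tail vein. Mice were perfused 3 h later. Midbrain sections were co-immunostained for TH. DHE fluorescence intensity was quantified in TH+ cells, n = 4–6 per group.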

[2] = test system: SN DA neuron mitochondria; assay: Electron microscopy analysis of mitochondrial morphology in SN DA neurons; settings: for Mitochondrial average area in SN DA cells / Mitochondrial cytoplasmic coverage: WT mice; for Mitochondrial average area in SN DA cells: vehicle = 0.143 ± 0.004, n = 102–473 per group; for Mitochondrial cytoplasmic coverage: vehicle = 9.94% ± 1.1; for average mitochondrial area in SN DA cells / mitochondrial coverage of cytoplasmic area / mitochondrial units per cell: iCre-DAT MFN2KO animals; for average mitochondrial area in SN DA cells: untreated KO = 0.163 ± 0.005; for mitochondrial coverage of cytoplasmic area: untreated KO = 9.35% ± 0.56; for mitochondrial units per cell: untreated KO = 80 ± 12
Summary of the method: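 Mice got test peptide (15 nmoles) or saline s.c. daily for 10 days, 15 min before dark onset. […] Perfusion: ice-cold saline, then 4% PFA/15% picric acid/0.1% glutaraldehyde in 0.1M PB. Sections were freeze-thawed and immunolabelled. Mitochondria required visible cristae and a double membrane. Coverage = summed mitochondrial area / (cell − nucleus area), %.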

[3] = test system: microglia in SN; assay: Microglia immunostaining with IBA-1 antibody in SN; settings: after MPTP exposure, with or without Dln101 pre-treatment
Summary of the method: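 Sections were blocked in 5% normal goat serum, 1% BSA, 0.1% glycine and 0.1% L-lysine. Rabbit polyclonal anti-IBA-1 (1:3000) was applied overnight at 4 °C, then a biotinylated secondary with ABC/DAB or avidin-Alexa 488. TH was co-stained.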

[4] = Accelerating rotarod test, MPTP model; settings: WT mice; MPTP after saline, ghrelin or Dln101 pre-treatment; vehicle = 88.9 ± 6.4; mean ± SEM, n = 5–11 per group
[5] = 1 day after MPTP (15 mg/kg), alone or after Dln101 pre-treatment

In the case of CN1CC=C(c2ccccc2)CC1 [MPTP, 1-methyl-4-phenyl-1,2,5,6 tetrahydropyridine], the “increase in ROS production in SN DA neurons (DHE fluorescence)” value [1] was 7.46 fold, the “Mitochondrial average area in SN DA cells” value ([2]; 4 h after MPTP (15 mg/kg)) was 0.112 ± 0.006 μm^2 and the Mitochondrial cytoplasmic coverage ([2]; 4 h after MPTP (15 mg/kg)) was 8.66% ± 0.68. For the same compound, the “Mitochondrial average area in SN DA cells” value [2, 5] was 0.176 ± 0.006 μm^2, the Mitochondrial cytoplasmic coverage [2, 5] was 6.144% ± 0.51 and the “average mitochondrial area in SN DA cells” value ([2]; 4h after MPTP, n = 421–1456) was 0.179 ± 0.004. For the same compound, the “mitochondrial coverage of cytoplasmic area” value ([2]; 4h after MPTP) was 10.22 ± 0.69%, the “mitochondrial units per cell” value ([2]; 4h after MPTP) was 52 ± 6 and the “average mitochondrial area in SN DA cells” value ([2]; 3days after MPTP) was 0.287 ± 0.006. For the same compound, the “mitochondrial coverage of cytoplasmic area” value ([2]; 3days after MPTP) was 23.32 ± 4.21%, the “mitochondrial units per cell” value ([2]; 3days after MPTP) was 29 ± 3 and the “microglial morphology / activation in SN (IBA1 immunostaining)” value [3] was “microglial activation”. The “Latency to fall from the rotarod” value [4] was 51.0 ± 5.0 s.

From PMC6531791 (Molecular Metabolism, 2019)
